# Screening data deposited in PubChem BioAssay by Broad Institute.
# Shown are actives, neighbours in structure and some others; about 2.3% of the full set was active somewhere.
# EWS-Fli inh: EWS/Fli-driven NR0B1 reporter inhibitors, primary screen, A673 cells, NR0B1 luciferase, luminescence, MLPCN library; viability-normalised; inhibition, % at 12.6 µM; 350,000 compounds, 0.67% hits; AID 651661, 2012;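 active = mean inhibition of at least 50% after viability correction, with every replicate also passing that limit; inconclusive = mean reaches 50% but only one of two replicates passes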;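 note: firefly luciferase signal divided by Alamar Blue viability fluorescence both relative to DMSO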
# Env fusion inh: inhibitors of HIV-1 Env-driven cell-cell fusion, primary screen, HeLa-JRFL effector, CEM21 target cells, luciferase. 360,000 compounds, 1.1% hits. inhibition, % at 12.3 µM;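 active = mean replicate inhibition score of at least 50 and every replicate individually at or above 50; inconclusive = only one of the two criteria met; inactive = mean below 50 and not all replicates reaching 50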;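 note: 0% = plate neutral controls and 100% = maraviroc near 300 nM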
# CFTR F508del cor: F508del CFTR correction, initial screen, CFBE line, single point; 350,000 compounds, 0.36% hits; CFBE cells, YFP halide quenching; stimulated with forskolin plus potentiator P3; % fluorescence drop versus neutral controls; AID 720511, 2013; activity (quench increase), % at 7.58 µM;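 active = mean added fluorescence quench of at least 8% versus neutral control, with both replicates also reaching 8%; inconclusive = only one of the mean or replicate conditions met; inactive = mean below 8% and not both replicates reaching 8%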;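 note: cells transiently co-express mutant CFTR-F508del with the halide-sensitive YFP; corrector assay measuring rescue of mutant channel to the surface after 24 h compound exposure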
# PAX8 inh HTS: inhibitors of PAX8-driven TPO luciferase reporter, primary screen, RMG-I cells, single concentration; SteadyGlo, 24 h; inhibition, % at 12.6 µM; 360,000 compounds, 1.2% hits;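 active = mean replicate inhibition at least 60% with every replicate also reaching 60%; inconclusive = only one of the two criteria is met; inactive = mean below 60% and not all replicates reaching 60%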;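 note: luciferase light reporting Pax8 driven TPO promoter activity; plate controls were median of neutral control wells for no effect and mitoxantrone controls for full effect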
# PGC1a acetyl inh: inhibitors of PGC1a acetylation signal, primary screen, cell-based, U2OS, AlphaScreen, inhibitor mode | AlphaScreen anti-acetyl-lysine; with virally co-expressed GCN5 acetyltransferase | inhibition, % at 15.6 µM | 350,000 compounds, 0.17% hits;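 active = every replicate shows inhibition of at least 40%; inconclusive = mean inhibition at least 40% but some replicate below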;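 note: 0% = neutral control wells and 100% = positive control wells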
# FN deposit inh: inhibitors of fibronectin matrix deposition, primary screen, AH1F cells, Alexa488-fibronectin fluorescence, plate reader. AH1F fibroblasts, overnight. inhibition, % at 12.6 µM. 350,000 compounds, 0.086% hits. AID 743247, 2014;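 active = mean inhibition across replicates of 30% or more, regardless of how many single replicates reach that level; inconclusive = mean under 30% yet at least half of replicates reach 30%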;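 note: positive control wells lacked labelled fibronectin entirely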
#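 Schedule: 1 h cell adhesion before compound, then overnight fibronectin incubation; test system: AH1F fibroblast monolayer depositing Alexa488-labelled fibronectin into matrix; quantity: 10000 AH1F cells per well; probe or stimulus: fluorescent fibronectin at 24 nM final; signal: fluorescence, ex 485 nm, em 525 nm; evaluation: percent inhibition as loss of matrix-bound fibronectin fluorescence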
# DNA binding: DNA binders by acridine orange displacement, dose response, counter-screen for EWS/Fli inhibitor project, biochemical, fluorescence polarization, cherry-pick; shares compounds with EWS-Fli inh; AID 720586, 2013; salmon sperm DNA acridine orange fluorescence polarization; 640 compounds, 2% hits; AC35, µM (series often up to 68 µM), for inactives: at the top dose activity change, negative = DNA binding;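 active = fitted curve reaches a 35% signal fall AC35 below twice the sample's top valid tested dose, actives reach about 48 µM in these data; inactive = the rest, including activity in the rising direction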;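 note: lower polarization ratio signals compound binding to DNA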
# Starred values were filed as active, the others as inactive; ? = inconclusive; . = no result shown; [ ] = another dose, or the depositor's remark.
SMILES,EWS-Fli inh,Env fusion inh,CFTR F508del cor,PAX8 inh HTS,PGC1a acetyl inh,FN deposit inh,others
O=C(NCC[C@H]1CC[C@H](NS(=O)(=O)c2ccc(F)cc2)[C@@H](CO)O1)Nc1ccc(F)cc1,-14,4[16.7 µM],0,9,-2,-6,
CCc1cnc(N2[C@H](C#N)[C@H](c3ccc(C#Cc4ccccc4F)cc3)[C@H]2CO)s1,53*,65*[16.7 µM],5,49,-38,-19,DNA binding=-6%
COc1ccc(C)cc1N1C(=N)/C(=C2/Nc3ccccc3S2)C(c2ccccc2)C1=O (stereo not drawn),66*,-20,.,13,1,3,
COc1cc(C(c2c(C)[nH][nH]c2=O)c2c(C)[nH][nH]c2=O)ccc1OC(C)C,78*,4,.,-7,9,.,DNA binding=-16%
CC1(C)N=C(N)N=C(N)N1c1ccc(CCCCc2ccccc2)cc1,57*,20,1,68*,.,-3,DNA binding=-4%
CCC(=O)N1[C@@H](CO)[C@@H](c2ccccc2)C12CN(C(=O)Nc1cccc(OC)c1)C2,-6,.,-1,.,10,.,
C[C@@H](C(=O)Nc1ccc2ccccc2c1)[C@@H]1C[C@@]1(C)[C@@H](NC(=O)c1ccccc1)c1ccccc1,-8,23,-2,-24,-24,5,
CCCc1cc(=O)oc2c3c(c4c(c12)OC(C)(C)C=C4)OC(C)C(C)C3O (stereo not drawn),73*,.,2,.,-10,.,DNA binding=2%
CCc1ccc(/C=C2\SC(=S)N(CCCC(=O)NCCCN3CCOCC3)C2=O)cc1,85*,52,1,62*,15,-3,DNA binding=0%
COc1ccc(C[C@H]2CCn3nncc3COC[C@H](CC(C)C)NC2=O)cc1,.,.,.,.,.,-8,
COc1cc(C=C(C(C)=O)C(C)=O)ccc1O,.,-18,.,4,?,0,
C[C@H](CO)N1C[C@H](C)[C@H](CN(C)C(=O)C2CCCCC2)OCCCC[C@H](C)Oc2ccc(NC(=O)Nc3ccc(C(F)(F)F)cc3)cc2C1=O,8,42[16.7 µM],4,.,4,.,
Cc1cc(C(=O)Nc2ccc3c(c2)C(=O)N(C)[C@@H]2CC[C@H](CC(=O)N[C@H](C)c4ccccc4)O[C@H]2CO3)no1,58*,-4[16.7 µM],-2,41,3,1,DNA binding=-7%
O=C(O)c1ccc(N/N=C/c2c[nH]c3ccccc23)cc1,69*,59*,-1,45,3,0,DNA binding=-4%
COc1ccc(-c2cnc3c(NC=O)cc(-c4ccccc4OC)cn23)cc1OC,58*,-180,3,100*,-17,12,DNA binding=-5%
CC(C)CC(NS(=O)(=O)c1ccccc1)C(=O)O (stereo not drawn),.,-43,.,6,.,-1,
CC(=NNc1ccc2ccccc2n1)c1ccccn1,85*,110*,4,114*,.,-8,DNA binding=8%
O=S(=O)(c1ccccc1S(=O)(=O)N1CCCCC1)N1CCCCC1,8,.,-1,.,-15,.,
CN=c1scc(-c2cccs2)n1/N=C/c1ccccc1O,93*,57*,.,118*,.,.,DNA binding=-7%
Cn1cc(C(=O)c2ccc(Cl)cc2Cl)cc1C(=O)N/N=C(\N)COc1ccc(F)cc1,.,.,.,.,-12,.,
COc1ccc(-c2cc(CNc3nc(NC(C)C)nc4cc(-c5ccccc5)sc34)on2)cc1,54*,-34,-3,104*,18,-4,DNA binding=-1%
COc1cccc(-c2ccc3c(c2)O[C@H](CN(C)C(=O)C2CC2)[C@H](C)CN([C@@H](C)CO)S3(=O)=O)c1,-3,29[16.7 µM],-1,.,-27,.,
COc1ccc(-c2oc(=O)c3cc(OC)c(OC)cc3c2/C=C/c2ccc(OC(C)=O)cc2)cc1,16,-35,1,23,-8,11,
COc1ccccc1NC(=O)N1CCCCN2[C@@H](CO)[C@@H](c3ccc(C#CC4CC4)cc3)[C@@H]2C1,.,.,0,14,-6,.,
COc1ccc(OC)c(Nc2cc3ccccc3c(=O)[nH]2)c1,62*,-10,-3,9,17,-11,
Cc1noc(C)c1C(=O)Nc1sccc1C(N)=O,76*,-4,1,-7,3,-13,DNA binding=-21%
N#C[C@@H]1[C@H](c2ccccc2-c2ccccc2F)[C@H](CO)N1C(=O)Cc1ccccc1,0,.,-1,.,-3,-2,
